Test results reported in ChEMBL document CHEMBL1133716, “AMP deaminase inhibitors. 3. SAR of 3-(carboxyarylalkyl)coformycin aglycon analogues” (J Med Chem, 2000).

Experiments:
Adenosine deaminase [1] = biological target: T1, Adenosine deaminase (Bos taurus, UniProt P56658); test: Inhibitory activity against calf intestinal Adenosine deaminase (ADA)
T1 sequence (P56658 whole entry): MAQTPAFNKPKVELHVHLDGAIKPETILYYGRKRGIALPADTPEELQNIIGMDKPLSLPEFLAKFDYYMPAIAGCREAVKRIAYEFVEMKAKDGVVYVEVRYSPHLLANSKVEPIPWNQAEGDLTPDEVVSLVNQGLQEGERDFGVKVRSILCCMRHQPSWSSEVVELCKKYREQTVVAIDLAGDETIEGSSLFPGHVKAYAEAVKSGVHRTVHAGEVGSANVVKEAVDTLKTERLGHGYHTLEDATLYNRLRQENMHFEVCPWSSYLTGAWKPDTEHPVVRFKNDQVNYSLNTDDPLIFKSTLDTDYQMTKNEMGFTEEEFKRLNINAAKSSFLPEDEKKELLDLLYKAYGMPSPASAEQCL

[2] = Inhibitory activity against porcine heart Adenylate deaminase (AMPDA); parameters: species or system Sus scrofa
How it was run: (§1)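 Values are reported as Ki against porcine heart AMPDA, determined by a procedure described in earlier work.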

[3] = Compound was evaluated for its inhibitory activity against porcine heart adenylate deaminase (AMPDA); parameters: species or system Sus scrofa; how it was run: as §1
Adenosine deaminase [4] = biological target: T1, Adenosine deaminase; test: Compound was evaluated for its inhibitory activity against calf intestinal Adenosine deaminase (ADA)

Row | Ki (Adenosine deaminase [1]) | Ki [2] | SMILES | Ki [3] | Ki (Adenosine deaminase [4])
1 | > 7.5 µM | 9.5 µM | O=C(O)c1ccc(CCn2cnc3c2NC=NCC3O)s1 (stereo unspecified) |  | 
2 | > 7.5 µM | 0.19 µM | CCCc1ccc(C(=O)O)cc1CCn1cnc2c1NC=NCC2O (stereo unspecified) |  | 
3 | > 500 µM | 4.5 µM | O=C(O)c1ccccc1SCCn1cnc2c1NC=NCC2O (stereo unspecified) |  | 
4 | > 7.5 µM | 0.08 µM | O=C(O)c1cc(Br)cc(CCn2cnc3c2NC=NCC3O)c1 (stereo unspecified) |  | 
5 | > 7.5 µM | 9 µM | O=C(O)c1c(F)cccc1CCCn1cnc2c1NC=NCC2O (stereo unspecified) |  | 
6 | 2.3 µM | 60.6 µM | COC(=O)c1ccccc1OCCn1cnc2c1NC=NCC2O (stereo unspecified) |  | 
7 | > 100 µM | 0.1 µM | Cc1ccc(C(=O)O)cc1CCn1cnc2c1NC=NCC2O (stereo unspecified) |  | 
8 | > 7.5 µM | 0.35 µM | O=C(O)c1ccc(CO)c(CCn2cnc3c2NC=NCC3O)c1 (stereo unspecified) |  | 
9 | > 3.4 µM | 72 µM | O=C(O)c1ccc(Cn2cnc3c2NC=NCC3O)o1 (stereo unspecified) |  | 
10 | 270 µM | 31.3 µM | O=C(O)c1ccccc1OCCn1cnc2c1NC=NCC2O (stereo unspecified) |  | 
11 | > 7.5 µM | > 125 µM | O=C(O)c1ccc(Cn2cnc3c2NC=NCC3O)cc1 (stereo unspecified) |  | 
12 | > 7.5 µM | 0.22 µM | O=C(O)c1cc(CCn2cnc3c2NC=NCC3O)ccc1Cl (stereo unspecified) |  | 
13 | > 7.5 µM | 31.8 µM | O=C(O)c1cccc(OCCn2cnc3c2NC=NCC3O)c1 (stereo unspecified) |  | 
14 | > 7.5 µM | 2.2 µM | O=C(O)c1cc(CCn2cnc3c2NC=NCC3O)cs1 (stereo unspecified) |  | 
15 | > 7.5 µM | 13.3 µM | O=C(O)c1ccc(CCCn2cnc3c2NC=NCC3O)o1 (stereo unspecified) |  | 
16 | > 7.5 µM | 0.08 µM | CCc1ccc(C(=O)O)cc1CCn1cnc2c1NC=NCC2O (stereo unspecified) |  | 
17 | > 7.5 µM | 0.29 µM | O=C(O)c1cc(CCn2cnc3c2NC=NCC3O)cc(-c2ccc(Cl)cc2)c1 (stereo unspecified) |  | 
18 | 1.2 µM | 5.2 µM | Cc1ccc(C(=O)O)cc1CCCn1cnc2c1NC=NCC2O (stereo unspecified) |  | 
19 | 6.1 µM | 12.5 µM | O=C(O)c1ccccc1CCCn1cnc2c1NC=NCC2O (stereo unspecified) |  | 

Row | Ki (Adenosine deaminase [1]) | Ki [2] | SMILES | Ki [3] | Ki (Adenosine deaminase [4])
20 | 2.3 µM | > 125 µM | O=C(O)c1cccc(C#CCn2cnc3c2NC=NCC3O)c1 (stereo unspecified) |  | 
21 | > 7.5 µM | 12 µM | CCOC(=O)c1cc(CCn2cnc3c2NC=NCC3O)ccc1C (stereo unspecified) |  | 
22 | > 7.5 µM | 11.8 µM | Cc1ccc(CCCn2cnc3c2NC=NCC3O)c(C(=O)O)c1 (stereo unspecified) |  | 
23 | > 7.5 µM | 11.2 µM | O=C(O)Cc1cccc(Cn2cnc3c2NC=NCC3O)c1 (stereo unspecified) |  | 
24 | 81 µM | 160 µM | COC(=O)c1ccc(CCn2cnc3c2NC=NCC3O)cc1 (stereo unspecified) |  | 
25 | 8.7 µM | 170 µM | COC(=O)c1ccc(Cn2cnc3c2NC=NCC3O)cc1 (stereo unspecified) |  | 
26 | 3.8 µM | 14 µM | CCCc1ccc(C(=O)OC)cc1CCn1cnc2c1NC=NCC2O (stereo unspecified) |  | 
27 | > 7.5 µM | 0.06 µM | CCc1cc(CCn2cnc3c2NC=NCC3O)cc(C(=O)O)c1 (stereo unspecified) |  | 
28 | > 500 µM | 44.1 µM | O=C(O)Cc1cccc(CCn2cnc3c2NC=NCC3O)c1 (stereo unspecified) |  | 
29 | 1.8 µM | 6.3 µM | O=C(O)c1ccc2ccccc2c1CCCn1cnc2c1NC=NCC2O (stereo unspecified) |  | 
30 | > 7.5 µM | 11 µM | CCOC(=O)c1ccc(C)c(CCn2cnc3c2NC=NCC3O)c1 (stereo unspecified) |  | 
31 | > 7.5 µM | 21 µM | COC(=O)c1ccc(OC)c(CCn2cnc3c2NC=NCC3O)c1 (stereo unspecified) |  | 
32 | > 7.5 µM | 0.07 µM | O=C(O)c1cc(CCn2cnc3c2NC=NCC3O)cc(-c2ccccc2)c1 (stereo unspecified) |  | 
33 | > 7.5 µM | 18 µM | CCOC(=O)c1cc(CCn2cnc3c2NC=NCC3O)cc(-c2ccccc2)c1 (stereo unspecified) |  | 
34 | > 7.5 µM | 2.7 µM | CCOC(=O)c1cc(Br)cc(CCn2cnc3c2NC=NCC3O)c1 (stereo unspecified) |  | 
35 | > 7.5 µM | 0.48 µM | COc1ccc(C(=O)O)cc1CCn1cnc2c1NC=NCC2O (stereo unspecified) |  | 
36 | > 7.5 µM | 0.18 µM | O=C(O)c1cc(CCn2cnc3c2NC=NCC3O)cc(-c2cccc(Cl)c2)c1 (stereo unspecified) |  | 
37 | > 7.5 µM | > 125 µM | CC(C)c1cccc(C(=O)O)c1SCCn1cnc2c1NC=NCC2O (stereo unspecified) |  | 
38 | > 7.5 µM | 14 µM | COC(=O)c1cccc(C(C)C)c1CCCn1cnc2c1NC=NCC2O (stereo unspecified) |  | 

Row | Ki (Adenosine deaminase [1]) | Ki [2] | SMILES | Ki [3] | Ki (Adenosine deaminase [4])
39 | > 7.5 µM | 0.57 µM | Cc1ccc(CCn2cnc3c2NC=NCC3O)cc1C(=O)O (stereo unspecified) |  | 
40 | 5.6 µM | 15.9 µM | CCOC(=O)Cc1cccc(Cn2cnc3c2NC=NCC3O)c1 (stereo unspecified) |  | 
41 | > 7.5 µM | 0.16 µM | O=C(O)c1cc(CCn2cnc3c2NC=NCC3O)ccc1F (stereo unspecified) |  | 
42 | 0.08 µM | 22 µM | COC(=O)c1ccc(C)c(CCCn2cnc3c2NC=NCC3O)c1 (stereo unspecified) |  | 
43 | > 7.5 µM | 0.51 µM | O=C(O)c1cccc(CCn2cnc3c2NC=NCC3O)c1 (stereo unspecified) |  | 
44 | 6.7 µM | 92.6 µM | COC(=O)Cc1ccc(Cn2cnc3c2NC=NCC3O)cc1 (stereo unspecified) |  | 
45 | 5.2 µM | 24 µM | Cc1ccc(C(=O)O)c(CCCn2cnc3c2NC=NCC3O)c1 (stereo unspecified) |  | 
46 | > 7.5 µM | 16 µM | COC(=O)c1cccc(CCn2cnc3c2NC=NCC3O)c1 (stereo unspecified) |  | 
47 | 5.6 µM | 4.2 µM | COc1ccc(C(=O)O)cc1CCCn1cnc2c1NC=NCC2O (stereo unspecified) |  | 
48 | > 7.5 µM | 83.1 µM | CC(C)c1cccc(C(=O)O)c1CCCn1cnc2c1NC=NCC2O (stereo unspecified) |  | 
49 | > 7.5 µM | 0.19 µM | O=C(O)c1cc(CCn2cnc3c2NC=NCC3O)cc(-c2ccc(F)cc2)c1 (stereo unspecified) |  | 
50 | 8.9 µM | 6.6 µM | CCOC(=O)c1cc(CC)cc(CCn2cnc3c2NC=NCC3O)c1 (stereo unspecified) |  | 
51 | 11.9 µM | 37.9 µM | COC(=O)c1ccccc1SCCn1cnc2c1NC=NCC2O (stereo unspecified) |  | 
52 | 2.4 µM | 23.5 µM | O=C(O)c1cccc(CCCn2cnc3c2NC=NCC3O)c1 (stereo unspecified) |  | 
53 |  |  | CNOC(=O)c1ccc(C)c(CCCn2cnc3c2NC=NCC3O)c1 (stereo unspecified) | 19.8 µM | 0.05 µM
54 | 1.4 µM | 4.8 µM | O=C(O)c1sccc1CCCn1cnc2c1NC=NCC2O (stereo unspecified) |  | 
55 | > 500 µM | 92.2 µM | O=C(O)Cc1ccc(Cn2cnc3c2NC=NCC3O)cc1 (stereo unspecified) |  | 
56 | 2.6 µM | 8.1 µM | Cc1ccc(C(=O)OCc2ccccc2)cc1CCn1cnc2c1NC=NCC2O (stereo unspecified) |  | 

Row | SMILES | Ki (Adenosine deaminase [1]) | Ki [2] | Ki [3] | Ki (Adenosine deaminase [4])
57 | COC(=O)c1ccc(C)cc1CCCn1cnc2c1NC=NCC2O (stereo unspecified) | 0.06 µM | 38 µM |  | 
58 | COC(=O)c1cccc(CCCn2cnc3c2NC=NCC3O)c1 (stereo unspecified) | 0.16 µM | 24.3 µM |  | 
59 | COC(=O)c1ccc2ccccc2c1CCCn1cnc2c1NC=NCC2O (stereo unspecified) | 0.18 µM | 8.3 µM |  | 
60 | COC(=O)c1c(F)cccc1CCCn1cnc2c1NC=NCC2O (stereo unspecified) | 0.32 µM | 1.5 µM |  | 
61 | COC(=O)c1ccc(OC)c(CCCn2cnc3c2NC=NCC3O)c1 (stereo unspecified) | 0.13 µM | 52.8 µM |  | 
62 | COC(=O)c1ccccc1CCCn1cnc2c1NC=NCC2O (stereo unspecified) | 0.16 µM | 32.7 µM |  | 
63 | COC(=O)c1cc(C)ccc1CCCn1cnc2c1NC=NCC2O (stereo unspecified) | 0.04 µM | 1.6 µM |  | 
